Assay results taken from PMC5542026 (Cell, 2017).
≈ marks a conversion by molar mass, not a printed value. *1 amine or outer side, *2 acyl side, *3 side chain or, on linkers, in order; H or OH if unused. Where a SMILES comes first, the peptide text is derived from it. Bridges are numbered along the chain shown (N, C = ends). [ ]: non-standard residue; d: D form. The star is where a group is joined. X2 = C[C@H](Oc1ccc([C@H](N[*:1])C(=O)[*:2])cc1)[C@@]1(/C=C/C(=O)[*:3])CO1; X1 = CC(C)[C@H](O)[C@H](C)C(=O)*; aIle = CC[C@@H](C)[C@H](N)C(=O)O; dNMeF = CN[C@H](Cc1ccccc1)C(=O)O; aThr = C[C@H](O)[C@H](N)C(=O)O

Columns and labels:
[1] = tested on: E. coli strain D21f2tolC; assay: Broth-microdilution MIC, wild-type parent; format: cell-based; conditions: LB broth, 16 h, growth inhibited by >90%
[2] = tested on: E. coli GE-resistant mutants; assay: Cross-resistance of GE-resistant mutants to PUM; format: cell-based
[3] = tested on: S. pyogenes and E. coli resistant mutants; assay: Cross-resistance between PUM and Lpm, Myx, Stl, CBR703, Sal; format: cell-based
[4] = biological target: T1, E. coli RNAP σ^70 holoenzyme (Escherichia coli, UniProt P0A8T7+P0A8V2); assay: Formation of RNAP-promoter open complex; format: biochemical; conditions: 500 μM PUM
[5] = biological target: T2, E. coli RNAP (Escherichia coli, UniProt P0A8T7+P0A8V2); assay: Nucleotide addition in transcription elongation; format: biochemical; conditions: 500 μM PUM
Method in brief: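 Run per an earlier published protocol. Reactions contained no inhibitor, the test compound, 2 μM rifampicin or 100 μM lipiarmycin as comparator.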

[6] = tested on: E. coli strain D21f2tolC; assay: MIC on LB agar; format: cell-based; conditions: E. coli D21f2tolC plated on LB agar
[7] = biological target: T1, E. coli RNAP σ^70 holoenzyme; assay: Nucleotide addition on standard and U-less cassette templates; format: biochemical; conditions: standard vs U-less cassette template; 0–20 μM PUM
[8] = biological target: T1, E. coli RNAP σ^70 holoenzyme; assay: Nucleotide addition at elevated NTP concentrations; format: biochemical; conditions: 6 μM PUM; 10–500 μM varied NTP
[9] = tested on: S. pyogenes strain L49 or S. pneumoniae strain L44; assay: Checkerboard interaction assays PUM + Rif; format: cell-based; conditions: FICI
[10] = biological target: T2, E. coli RNAP; assay: Nucleotide addition in transcription initiation; format: biochemical; conditions: 500 μM PUM
Method in brief: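 Run per an earlier published protocol, labelled with 5 μM [α32P]UTP (3 Bq/fmol). Reactions contained no inhibitor, the test compound, 2 μM rifampicin or 100 μM lipiarmycin.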

[11] = biological target: bacterial RNAP (Escherichia coli, UniProt P0A8T7+P0A8V2); assay: RNAP-inhibitory activity in vitro; format: biochemical, E. coli; S. aureus; B. subtilis; conditions: read-out: IC50, inhibition of bacterial RNAP
[12] = tested on: S. pyogenes strain ATCC 12344; assay: Spontaneous resistance rate, Luria-Delbrück fluctuation assays; format: cell-based; conditions: compared with Rif
Method in brief: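 Luria-Delbrück fluctuation assay. ~1×10^9 cfu S. pyogenes ATCC 12344 per plate were plated on Todd Hewitt agar (1.5% agar) containing 64 or 128 μg/ml test compound, or 1 or 2 μg/ml rifampicin. Colonies were counted after 24 h at 37°C, with at least six independent determinations each.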

[13] = tested on: Staphylococcus simulans strain M22; assay: Effects on macromolecular synthesis; format: cell-based; conditions: PUM 100–200 μM
Method in brief: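 Staphylococcus simulans M22 was grown in 0.5x Mueller Hinton II broth at 37°C with shaking to OD600 0.5, then diluted to OD600 0.1–0.2. [2-14C]-thymidine was added at 6 kBq/ml for 15 min, and the culture was split. One half received test compound (final 100–200 μM). Samples taken at 0, 10, 20 and 40 min were quenched in ice-cold 10% TCA/1 M NaCl and held 30–60 min on ice.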

[14] = tested on: E. coli D21f2tolC with plasmid-encoded RNAP β/β′ derivatives; assay: E. coli plasmid-based resistance assay; format: cell-based; conditions: substitutions β565 Glu→Gly and β681 Met→Lys
Method in brief: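 E. coli transformants were grown from single colonies in LB with 200 μg/ml ampicillin at 37°C with shaking to OD600 0.4–0.8. They were induced with 1 mM IPTG for 1 h. About 2×10^5 cells were added to wells holding a 2-fold dilution series of test compound in the same medium (final 0 or 25–4000 μg/ml) and incubated 16 h at 37°C with shaking.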

[15] = tested on: S. pyogenes Rif-resistant mutants; assay: Cross-resistance of Rif-resistant mutants to PUM; format: cell-based; conditions: Figs. 1B–C,E
Method in brief: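 S. pyogenes mutants were selected on Todd Hewitt agar with rifampicin at 0.1–2 μg/ml (1–16x MIC) and sequenced. Thirteen mutants and the isogenic wild-type parent were grown in Todd Hewitt broth at 37°C in 7% CO2/6% O2/4% H2/83% N2 to OD600 0.4–0.8. They were tested by broth microdilution with a 2-fold test compound series (0 or 1.56–100 μg/ml) for 16 h at 37°C. MIC was taken at >90% growth inhibition.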

[16] = tested on: S. pyogenes ATCC 12344; assay: Broth-microdilution MIC, wild-type parent; format: cell-based; conditions: Todd Hewitt broth, 16 h, growth inhibited by >90%
[17] = biological target: T1, E. coli RNAP σ^70 holoenzyme; assay: Multiple-nucleotide-addition reactions; format: biochemical; conditions: 10 μM NTPs
[18] = biological target: [565Glu→Asp]β-RNAP σ^70 holoenzyme (Escherichia coli, UniProt P0A8T7+P0A8V2, E565D); assay: Fluorescence-detected transcription assay, mutant RNAP; format: biochemical, E. coli
[19] = tested on: S. pyogenes C203; assay: Mouse Streptococcus pyogenes peritonitis model; format: in vivo
Method in brief: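 Female ICR mice (23–25 g) were acclimatised for one week at 23±2°C and 55±10% humidity. They were infected intraperitoneally with 4×10^3 cfu S. pyogenes C203 in 0.5 ml saline containing 1% peptone. Groups of eight, randomised and unblinded, received 2.5-fold test compound dilutions in 5% dextrose by one of three regimens: i.v. at 10 min and 6 h (total 3.2–50 mg/kg); single i.v. at 10 min; or single s.c. at 10 min (each total 1.024–40 mg/kg).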

[20] = biological target: E. coli RNAP core enzyme (Escherichia coli, UniProt P0A8T7+P0A8V2); assay: Single-nucleotide-addition reactions; format: biochemical; conditions: 25 μM PUM; 2.5 μM NTPs
Method in brief: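 Elongation complexes were assembled on nucleic-acid scaffolds, annealed 5 min at 95°C and step-cooled to 4°C in 5 mM Tris-HCl pH 7.7, 200 mM NaCl, 10 mM MgCl2. Steps at 37°C: 10 min preincubation, 5 min with compound (0 or 25 μM), 5 min with single NTP.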

[21] = tested on: S. pyogenes PUM-resistant mutants; assay: Resistance levels of spontaneous PUM-resistant mutants; format: cell-based; conditions: substitutions at β residues 565, 681, and 684, and β′ residue 786
[22] = tested on: human serum proteins; assay: Growth-curve assays in absence and presence of 30% human serum; format: in vitro ADME

ONC(=Nc1ccccc1)c1cccc(C(F)(F)F)c1 [CBR703]
MICwild-type [1]: 6.25 µg/mL

NC(=O)CC[C@@H](C(=O)NC[C@H]1O[C@@H](c2c[nH]c(=O)[nH]c2=O)[C@H](O)[C@@H]1O)N(O)C(=O)CN=C(N)N [PUM, pseudouridimycin]
cross-resistance with GE [2]: partial cross-resistance | cross-resistance with Lpm, Myx, Stl, CBR703, and Sal [3]: does not exhibit cross-resistance | effect on formation of catalytically-competent RNAP-promoter open complex, RPo [4]: Absence of inhibition | MICwild-type [1]: 400 µg/mL | effect on nucleotide addition in transcription elongation [5]: Inhibition by PUM of nucleotide addition in transcription elongation | MIC under these conditions [6]: ~800 mg/L (≈ 1640 µM) | template dependence of transcription inhibition [7]: inhibits transcription only on templates that direct incorporation of U | effect of high NTP concentrations on transcription inhibition [8]: high concentrations of UTP–but not high concentrations of GTP, ATP, or CTP–overcome transcription inhibition by PUM | antibacterial activity when co-administered with Rif [9]: additive antibacterial activity | effect on nucleotide addition in transcription initiation [10]: Inhibition by PUM of nucleotide addition in transcription initiation | IC50 [11]: 0.1 µM | spontaneous resistance rates [12]: an order-of-magnitude lower than those of Rif | effect on DNA synthesis ([14C]-thymidine incorporation) [13]: little or no inhibition of DNA synthesis | effect on RNA synthesis ([3H]-uridine incorporation) [13]: rapid and strong inhibition of RNA synthesis | effect on protein synthesis ([14C]-isoleucine incorporation) [13]: slower and weaker inhibition of protein synthesis | resistance (MIC/MICwild-type) [14]: ≥ 4 x | cross-resistance with Rif [15]: no cross-resistance | MICwild-type [16]: 6.25 µg/mL | nucleotide specificity of inhibition, multiple-nucleotide addition [17]: inhibits incorporation of U, but not G, A, or C | inhibition of purified RNAP containing β565 Glu→Asp [18]: PUM-resistant phenotype | ED50 (dose yielding 50% survival at 7 days) [19]: 9 mg/kg | nucleotide specificity of inhibition, single-nucleotide addition [20]: inhibits incorporation of U, but not G, A, or C | PUM-resistance (MIC/MICwild-type) [21]: ≥ 4 x | antibacterial activity in absence versus presence of human serum ([22]; 30% human serum, Fig. 1C rows 1–4): Identical results | unbound fraction ([22]; human serum proteins, inferred from 30% human serum assays): ~ 100%

CO[C@H]1/C=C/O[C@@]2(C)Oc3c(C)c(O)c4c(O)c(c(/C=N/N5CCN(C)CC5)c(O)c4c3C2=O)NC(=O)/C(C)=C\C=C\[C@H](C)[C@H](O)[C@@H](C)[C@@H](O)[C@@H](C)[C@H](OC(C)=O)[C@@H]1C [Rif, rifampin]
MICwild-type [1]: 0.20 µg/mL | MICwild-type [16]: 0.098 µg/mL

CCCC/C(C)=C/C=C(\C)C(=O)c1c(O)cc([C@H](C)CC/C=C/NC(=O)OC)oc1=O [myxopyronin B]
MICwild-type [1]: 0.20 µg/mL | MICwild-type [16]: 6.25 µg/mL

CC[C@@H](C)[C@@H]1NC(=O)[C@H](NC(=O)[C@@H](C)[C@@H](O)C(C)C)[C@H](C)OC(=O)[C@H]2COC(=O)CNC(=O)/C=C/[C@@]3(CO3)[C@H](C)Oc3ccc(cc3)[C@H](NC1=O)C(=O)N(C)[C@H](Cc1ccccc1)C(=O)N[C@@H]([C@H](C)O)C(=O)N2 [salinamide A] (X1-[dT][aIle][X2][dNMeF][aThr][dS]; ester 1-C; linker 3-6 via G)
MICwild-type [1]: 0.049 µg/mL

CNC(=O)[C@@H](C)[C@H]1C(=O)/C(=C(O)/C=C/C(C)=C/[C@@H](C)[C@H]2O[C@@]3(C)O[C@H](C=C[C@@]34CO4)[C@@H]2C)C(=O)N1[C@@H]1CC[C@H](O)[C@H](C)O1 [streptolydigin]
MICwild-type [1]: 3.13 µg/mL | MICwild-type [16]: 3.13 µg/mL

GE23077
MICwild-type [1]: 500 µg/mL

lipiarmycin A3
MICwild-type [1]: 1.56 µg/mL | MICwild-type [16]: 6.25 µg/mL
